Reference: article PMC5458759 (Genes & Development, 2017)

Experiments:
ERL2^LRR [1] = assay: Pull-down assay with 6xHis-tagged ERL2^LRR; assay type: binding, Arabidopsis; conditions: Ni resin, SDS-PAGE, Coomassie blue; without TMM^LRR
How it was run: (§1)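 Purified C-terminal 6xHis-tagged receptor LRR, from High Five cells, was mixed with excess EPF-family peptide and Ni resin for 30 min on ice. The resin was washed four times in 25 mM Tris pH 8.0, 250 mM NaCl, 15 mM imidazole, then heated 5 min at 100°C in SDS loading buffer. Bound protein was detected by SDS-PAGE with Coomassie staining.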

ER^LRR [2] = assay: Pull-down assay with 6xHis-tagged ER^LRR; assay type: binding, Arabidopsis; conditions: Ni resin, SDS-PAGE, Coomassie blue; without TMM^LRR
How it was run: as §1

ERL2^LRR [3] = assay: Gel filtration assay with ERL2^LRR; assay type: binding, Arabidopsis; conditions: 10 mM Bis-Tris pH 6.0, 100 mM NaCl; incubated 30 min at 4°C
How it was run: (§2)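 LRR ectodomains were expressed in High Five insect cells by baculovirus at 22°C; for complexes, the ERf and TMM viruses were added together. Protein was purified from the supernatant by Ni-NTA and then size exclusion. Receptor and EPF-family peptide were mixed, held 30 min at 4°C, then run on Superdex 200 in 10 mM Bis-Tris pH 6.0, 100 mM NaCl. Fractions were analysed by SDS-PAGE with Coomassie staining.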

ERL1^LRR [4] = assay: Pull-down assay with 6xHis-tagged ERL1^LRR; assay type: binding, Arabidopsis; conditions: Ni resin, SDS-PAGE, Coomassie blue; without TMM^LRR
How it was run: as §1

ER^LRR [5] = assay: Gel filtration assay with ER^LRR; assay type: binding, Arabidopsis; conditions: 10 mM Bis-Tris pH 6.0, 100 mM NaCl; incubated 30 min at 4°C
How it was run: as §2

ERL1^LRR [6] = assay: Gel filtration assay with ERL1^LRR; assay type: binding, Arabidopsis; conditions: 10 mM Bis-Tris pH 6.0, 100 mM NaCl; incubated 30 min at 4°C
How it was run: as §2

ERL1^LRR [7] = assay: Biochemical assay of EPFL8 interaction; assay type: binding, Arabidopsis; conditions: Supplemental Fig. S11
ERL1^LRR–TMM^LRR complex [8] = assay: Ligand competition assay, ERL1^LRR–TMM^LRR; assay type: binding, Arabidopsis; conditions: 10 µM EPF2-6xHis or EPF1-6xHis, increasing concentrations of EPFL9, 1 h at 4°C
How it was run: (§3)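 The ERf–TMM LRR complex was coexpressed in High Five cells and purified by Ni-NTA and gel filtration. It was incubated with 10 µM His-tagged EPF peptide, with or without varying concentrations of competing peptide, for 1 h at 4°C with gentle agitation. The mixture was then passed over Ni beads and washed four times. Eluate was boiled 5 min at 100°C in SDS loading buffer and read by SDS-PAGE with Coomassie staining.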

ER^LRR–TMM^LRR complex [9] = assay: Ligand competition assay, ER^LRR–TMM^LRR; assay type: binding, Arabidopsis; conditions: 10 µM EPF2-6xHis or EPF1-6xHis, increasing concentrations of EPFL9, 1 h at 4°C
How it was run: as §3

ERL1^LRR–TMM^LRR complex [10] = assay: Gel filtration assay with ERL1^LRR–TMM^LRR complex; assay type: binding, Arabidopsis; conditions: 10 mM Bis-Tris pH 6.0, 100 mM NaCl; incubated 30 min at 4°C
How it was run: as §2

[11] = target: T1, ERL1^LRR, extracellular LRR domain of ER-LIKE1 (ERL1) (Arabidopsis thaliana, UniProt C0LGW6 24-580); assay: ITC
T1 sequence: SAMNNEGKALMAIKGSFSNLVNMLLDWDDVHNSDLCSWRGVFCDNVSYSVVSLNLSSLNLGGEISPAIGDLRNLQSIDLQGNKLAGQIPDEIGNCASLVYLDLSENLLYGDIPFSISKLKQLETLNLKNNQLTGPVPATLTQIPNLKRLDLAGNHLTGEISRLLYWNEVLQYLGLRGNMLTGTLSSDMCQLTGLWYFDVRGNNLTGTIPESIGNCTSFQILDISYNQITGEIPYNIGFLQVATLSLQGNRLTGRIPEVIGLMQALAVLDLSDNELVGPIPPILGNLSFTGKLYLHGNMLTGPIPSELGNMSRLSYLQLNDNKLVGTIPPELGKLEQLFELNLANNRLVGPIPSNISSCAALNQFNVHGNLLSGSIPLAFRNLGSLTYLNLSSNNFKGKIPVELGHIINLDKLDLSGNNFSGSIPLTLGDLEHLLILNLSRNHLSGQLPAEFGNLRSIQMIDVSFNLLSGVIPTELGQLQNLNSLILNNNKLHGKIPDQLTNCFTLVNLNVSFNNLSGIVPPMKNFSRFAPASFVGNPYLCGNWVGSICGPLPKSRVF

ERL1^LRR–TMM^LRR complex [12] = target: T2, ERL1^LRR–TMM^LRR complex (Arabidopsis thaliana, UniProt C0LGW6;Q9SSD1); assay: ITC
T2 sequence 1: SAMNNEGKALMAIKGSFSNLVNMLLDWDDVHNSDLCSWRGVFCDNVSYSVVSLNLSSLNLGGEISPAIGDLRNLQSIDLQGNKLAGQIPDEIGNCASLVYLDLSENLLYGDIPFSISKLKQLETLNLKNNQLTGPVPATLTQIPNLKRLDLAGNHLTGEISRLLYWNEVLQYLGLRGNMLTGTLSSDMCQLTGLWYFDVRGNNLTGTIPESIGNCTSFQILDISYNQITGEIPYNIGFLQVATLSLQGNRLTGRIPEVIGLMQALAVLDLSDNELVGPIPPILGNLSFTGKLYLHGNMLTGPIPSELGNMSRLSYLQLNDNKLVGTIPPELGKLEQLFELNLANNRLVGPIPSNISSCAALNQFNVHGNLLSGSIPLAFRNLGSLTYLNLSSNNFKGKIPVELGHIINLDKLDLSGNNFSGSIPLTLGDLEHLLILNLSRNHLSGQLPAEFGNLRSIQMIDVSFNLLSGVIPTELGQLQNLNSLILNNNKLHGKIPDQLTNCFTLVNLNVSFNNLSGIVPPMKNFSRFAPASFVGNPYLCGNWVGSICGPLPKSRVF
T2 sequence 2: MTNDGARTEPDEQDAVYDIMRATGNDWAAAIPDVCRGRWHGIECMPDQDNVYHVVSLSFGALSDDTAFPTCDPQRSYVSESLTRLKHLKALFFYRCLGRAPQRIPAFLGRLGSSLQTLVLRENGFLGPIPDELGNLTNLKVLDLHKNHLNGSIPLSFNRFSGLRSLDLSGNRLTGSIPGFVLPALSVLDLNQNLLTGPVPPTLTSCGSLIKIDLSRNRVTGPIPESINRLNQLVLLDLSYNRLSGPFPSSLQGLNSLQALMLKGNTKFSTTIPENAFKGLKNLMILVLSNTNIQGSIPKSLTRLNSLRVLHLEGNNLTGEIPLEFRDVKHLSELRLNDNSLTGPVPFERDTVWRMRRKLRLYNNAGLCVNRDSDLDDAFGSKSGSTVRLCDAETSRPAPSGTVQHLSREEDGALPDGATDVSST

ER^LRR–TMM^LRR complex [13] = target: T3, ER^LRR–TMM^LRR complex (Arabidopsis thaliana, UniProt Q42371;Q9SSD1); assay: pull-down
T3 sequence 1: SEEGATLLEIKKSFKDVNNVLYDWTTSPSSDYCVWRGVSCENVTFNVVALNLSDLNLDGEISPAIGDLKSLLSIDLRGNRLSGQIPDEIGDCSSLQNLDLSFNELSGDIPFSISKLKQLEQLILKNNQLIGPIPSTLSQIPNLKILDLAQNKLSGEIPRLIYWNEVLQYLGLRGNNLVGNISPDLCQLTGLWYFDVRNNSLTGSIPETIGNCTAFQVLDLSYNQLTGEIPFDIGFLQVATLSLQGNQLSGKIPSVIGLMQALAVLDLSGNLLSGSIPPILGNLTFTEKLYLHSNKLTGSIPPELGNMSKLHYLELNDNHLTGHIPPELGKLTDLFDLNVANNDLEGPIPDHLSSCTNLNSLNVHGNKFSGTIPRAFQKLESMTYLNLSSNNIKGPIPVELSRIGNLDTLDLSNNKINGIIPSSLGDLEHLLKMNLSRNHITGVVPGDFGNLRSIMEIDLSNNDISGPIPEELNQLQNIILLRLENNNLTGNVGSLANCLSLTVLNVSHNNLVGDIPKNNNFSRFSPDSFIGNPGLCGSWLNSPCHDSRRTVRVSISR
T3 sequence 2: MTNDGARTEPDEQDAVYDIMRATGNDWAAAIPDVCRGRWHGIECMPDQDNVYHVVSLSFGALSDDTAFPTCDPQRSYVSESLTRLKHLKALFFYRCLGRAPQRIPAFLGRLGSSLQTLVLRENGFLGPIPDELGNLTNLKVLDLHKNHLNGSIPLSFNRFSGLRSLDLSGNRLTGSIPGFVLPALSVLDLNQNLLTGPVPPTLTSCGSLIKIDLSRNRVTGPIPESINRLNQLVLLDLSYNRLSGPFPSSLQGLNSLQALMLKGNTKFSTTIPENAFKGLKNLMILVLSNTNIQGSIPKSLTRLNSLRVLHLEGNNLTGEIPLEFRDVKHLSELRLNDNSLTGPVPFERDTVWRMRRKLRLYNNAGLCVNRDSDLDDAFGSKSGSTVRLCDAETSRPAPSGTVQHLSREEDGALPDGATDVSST

[14] = target: T1, ERL1^LRR, extracellular LRR domain of …; assay: pull-down
[15] = target: T4, ERL2^LRR, extracellular LRR domain of ERL2 (Arabidopsis thaliana, UniProt Q6XAT2 28-580); assay: pull-down
T4 sequence: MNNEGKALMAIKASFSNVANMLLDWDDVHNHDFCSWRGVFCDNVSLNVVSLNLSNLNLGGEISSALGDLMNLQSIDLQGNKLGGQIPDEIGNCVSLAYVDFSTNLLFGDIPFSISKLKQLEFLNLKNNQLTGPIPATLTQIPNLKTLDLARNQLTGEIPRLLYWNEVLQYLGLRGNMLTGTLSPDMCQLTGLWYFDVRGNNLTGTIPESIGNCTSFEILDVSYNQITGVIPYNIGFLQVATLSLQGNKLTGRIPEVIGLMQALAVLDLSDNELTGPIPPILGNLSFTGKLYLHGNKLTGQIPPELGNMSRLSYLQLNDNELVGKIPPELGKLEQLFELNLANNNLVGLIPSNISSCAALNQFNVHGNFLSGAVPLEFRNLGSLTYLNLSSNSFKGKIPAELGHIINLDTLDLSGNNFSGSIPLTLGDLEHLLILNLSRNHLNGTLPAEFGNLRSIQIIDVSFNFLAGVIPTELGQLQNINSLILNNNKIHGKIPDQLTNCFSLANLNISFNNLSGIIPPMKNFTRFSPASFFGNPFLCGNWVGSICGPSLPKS

[16] = target: T5, ER^LRR, extracellular LRR domain of ERECTA (ER) (Arabidopsis thaliana, UniProt Q42371 24-580); assay: pull-down
T5 sequence: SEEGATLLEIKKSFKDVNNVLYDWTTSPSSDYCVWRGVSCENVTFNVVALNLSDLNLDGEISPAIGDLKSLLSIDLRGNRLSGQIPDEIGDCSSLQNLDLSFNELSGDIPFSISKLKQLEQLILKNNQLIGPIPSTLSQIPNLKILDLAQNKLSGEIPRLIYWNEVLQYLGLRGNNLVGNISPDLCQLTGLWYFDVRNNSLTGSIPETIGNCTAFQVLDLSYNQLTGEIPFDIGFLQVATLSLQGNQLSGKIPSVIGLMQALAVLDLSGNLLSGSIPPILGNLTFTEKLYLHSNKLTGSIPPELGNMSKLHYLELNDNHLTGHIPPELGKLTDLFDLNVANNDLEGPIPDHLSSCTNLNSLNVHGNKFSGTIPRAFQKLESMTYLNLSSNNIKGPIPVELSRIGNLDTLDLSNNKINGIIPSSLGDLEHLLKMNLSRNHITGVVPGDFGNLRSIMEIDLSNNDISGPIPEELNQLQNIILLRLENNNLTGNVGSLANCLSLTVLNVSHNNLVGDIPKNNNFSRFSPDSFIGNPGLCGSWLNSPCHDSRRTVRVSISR

Molecule: EPFL4: EPF family growth regulatory peptide, residues 59–109 (PGSSPPTCRSKCGKCQPCKPVHVPIQPGLSMPLEYYPEAWRCKCGNKLFMP)
- interaction with ERL2^LRR in pull-down (ERL2^LRR [1]): interacted strongly
- interaction with ER^LRR in pull-down (ER^LRR [2]): interacted strongly
- interaction with ERL2^LRR alone in gel filtration (ERL2^LRR [3]): interacted strongly
- interaction with ERL1^LRR in pull-down (ERL1^LRR [4]): interacted strongly
- interaction with ER^LRR alone in gel filtration (ER^LRR [5]): interacted strongly
- interaction with ERL1^LRR alone in gel filtration (ERL1^LRR [6]): interacted strongly

Molecule: EPFL8: EPF family peptide, residues 46–99 (MGSEPPVCATKCRNCKPCLPYLFDIRGAHDDDDDSEPYYPVKWICRCRDRVFEP)
- interaction with ERL1^LRR in the absence of TMM^LRR (ERL1^LRR [7]): interacted

Molecule: EPFL9: EPF family peptide, residues 58–102, promotes stomatal development (IGSTAPTCTYNECRGCRYKCRAEQVPVEGNDPINSAYHYRCVCHR)
- competition: amount of ERL1^LRR–TMM^LRR pulled down by EPF2 or EPF1 (ERL1^LRR–TMM^LRR complex [8]): gradually decreased the amount
- competition: amount of ER^LRR–TMM^LRR pulled down by EPF2 or EPF1 (ER^LRR–TMM^LRR complex [9]): gradually decreased the amount
- interaction with ERL1^LRR–TMM^LRR in gel filtration (comigration) (ERL1^LRR–TMM^LRR complex [10]): much more EPFL9 was shifted to a higher-molecular-weight species and comigrated with the complex
- interaction with ERL1^LRR alone in gel filtration (ERL1^LRR [6]): weak interaction

Molecule: IGSTAPTCTYNECRGCRYKCRAEQVPVEGNDPINSAYHYRCVCHR [EPFL9 (STOMAGEN) peptide, residues 58–102]
- fold lower affinity than for ERL1^LRR–TMM^LRR [11]: ~10 fold
- Kd (ERL1^LRR–TMM^LRR complex [12]): 4 µM
- binding result (ER^LRR–TMM^LRR complex [13]): binds

B1: EPFL6 (CHALLAH, CHAL) peptide, residues 106–156 (peptide)
chain: LGSSPPRCSSKCGRCTPCKPVHVPVPPGTPVTAEYYPEAWRCKCGNKLYMP
- binding result [14]: binds
- binding result [15]: binds
- binding result [16]: binds
- binding result (ERL1^LRR–TMM^LRR complex [12]): binds
